In the RNAGym collection of RNA variant scans (doi:10.1126/science.aae0568):
This sample holds only a part of the variants without activity.

B1: tRNA (parent)
chain: GUUCCGUUGGCGUAAUGGUAACGCGUCUCCCUCCUAAGGAGAAGACUGCGGGUUCGAGUCCCGUACGGAACG

Variants of: B1
Test: yeast fitness relative to wild type (ratio to wild type); higher = fitter; tRNA-Arg(CCU), competitive growth, 37 C, YPD
Method in brief: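 Amplicons of the tRNA-Arg(CCU) gene were sequenced, 100-nucleotide paired-end, from the start population and from each end population of a pooled yeast competition. The competition, in six parallel replicates, lasted 24 hours in YPD at 37°C. Fitness relative to wild type was calculated from changes in genotype frequencies. Genotypes had to have ≥ 100 starting reads, and estimates < 0.5 were set to 0.5.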

Variant	yeast fitness
G6A G10C A15U A70G	≤ 0.5
G6A C11U C34G G58A	0.724
G6A C31G A43C C49A U54C C60G	≤ 0.5
G6A C24G U35A G48C A69G	0.574
G6A C11U C30U G67A	≤ 0.5
G6A C33G C34G A43U C61A	≤ 0.5
G6A C27U C31G A43C C49G G52C U59A	≤ 0.5
G6A C31A C55G C66A	≤ 0.5
G6A A40C	0.967
G6A A57C G58A	≤ 0.5
G6A G10A G17A	0.55
G6A G12C U16A A21C G56A	0.536
G6A C22U C29G A42G	≤ 0.5
G6A G10C G63A	≤ 0.5
G6A C29U C31A C34U G56A	≤ 0.5
G6A C55A	0.587
G6A C55G	0.656
G6A C31U G41C A42U C66U	≤ 0.5
G6A C11U U26A C33A A43G	≤ 0.5
G6A C22A U35A C49G G63C	≤ 0.5
G6A C24G	0.625
G6A C11A C24G A42U	≤ 0.5
G6A C24U C55G A70U	0.624
G6A G9C G23A U26C A40U A42U	≤ 0.5

Variant	yeast fitness
G6A C22G U54G A69U	≤ 0.5
G6A C29G U47C U59A	≤ 0.5
G6A C30U G67A	0.586
G6A C22G G52C G58C A65U	≤ 0.5
G6A G12C U16A A21C	≤ 0.5
G6A C33A A37C G58A C66U G67U	≤ 0.5
G6A C22U C33A C55U C61A	≤ 0.5
G6A G9C A21C C30U	≤ 0.5
G6A G9C C11G C34U A57G	0.54
G6A G18C C49A C61G	≤ 0.5
G6A C61U A69U	0.632
G6A G12C U16C A21U C66U	0.571
G6A G12C U16C C31U G52C A70G	0.651
G6A A42U G58A	0.634
G6A C24U G63A	0.674
G6A C22U C34G G56C	0.693
G6A C27A	0.707
G6A C62U A65C	0.763
G6A C24G C31G	0.527
G6A G9C C29U C55G	≤ 0.5
G6A C24G C34G	≤ 0.5
G6A C22G C62G	≤ 0.5
G6A C31U C34U G52A	≤ 0.5
G6A C24A G38A G39C G52A	0.625

Variant	yeast fitness
G6A C24U C29G C66U	≤ 0.5
G6A C30U G63A G67A	≤ 0.5
G6A C61G A70C	0.522
G6A C49U A65C	0.701
G6A C49U A65U	0.667
G6A G9A A14U G63A	0.747
G6A C30A C31U A45C C55G	≤ 0.5
G6A C11U U13C A43G G67U	≤ 0.5
G6A G18C A21C C33A G52A	≤ 0.5
G6A C24A A43C G52C C66G A69G	≤ 0.5
G6A A40U A69C	0.581
G6A C11G C22G U54A	≤ 0.5
G6A G17A U19A C31G U53C U54A	≤ 0.5
G6A G23C	0.643
G6A G23A	0.877
G6A C11A A15G C49G G51C G68A	≤ 0.5
G6A G9A A21U C31G	≤ 0.5
G6A C27U C30U	0.596
G6A C11U G68C	0.54
G6A C62U G67C	≤ 0.5
G6A C34G	0.569
G6A C34A	0.739
G6A G18C A37C	≤ 0.5
G6A G18A	0.824

Variant	yeast fitness
G6A A40G A45U G56A	≤ 0.5
G6A A65U	0.925
G6A A65G	0.88
G6A C11G C33G A70U	≤ 0.5
G6A C11A A14C U19C U32A U35C A42C	≤ 0.5
G6A G9C A21C C30U A45U	≤ 0.5
G6A C22U C27G A36G A43G	≤ 0.5
G6A C11G A21G C24A G52A C60A A69G	≤ 0.5
G6A G23C C49G G50A U53G A57G	≤ 0.5
G6A C22U A40C A69U	0.63
G6A C27G A40C	0.545
G6A A40G G44A	0.614
G6A A40G G41A A42G	≤ 0.5
G6A C27A G50A A69U	0.542
G6A C11U C24U	≤ 0.5
G6A A65C A70U	0.712
G6A A40U G56C	≤ 0.5
G6A C22U C30G A36G C62U A65U	≤ 0.5
G6A C30U A42C G48C	≤ 0.5
G6A C31A U59C A70U	≤ 0.5
G6A C11G U35A A37U A70C	≤ 0.5
G6A C27G C46U C60A C66G G68C	≤ 0.5
G6A C24U A65U	≤ 0.5
G6A C24G G50A	≤ 0.5

Variant	yeast fitness
G6A A45U A69U	0.826
G6A C33G C34G	≤ 0.5
G6A C27A A65G A70C	≤ 0.5
G6A C46G	0.937
G6A C46U	0.976
G6A C61G G67C	0.546
G6A C29U A57G U59C C62U	≤ 0.5
G6A G23U C24G U35A G48C	≤ 0.5
G6A G10A A45G	0.647
G6A C11A C27G U35A A43U U54C A65G	≤ 0.5
G6A C61A	0.66
G6A C61U	0.902
G6A C11A A40G G56C C61G A70U	≤ 0.5
G6A A42G G50C	0.62
G6A A43G U59C	0.595
G6A C62G A70G	≤ 0.5
G6A C24U G38A C61G C66U A69U	≤ 0.5
G6A C27U C29A G58C	≤ 0.5
G6A C22U C29G	≤ 0.5
G6A C33U C49A G58C A69U	≤ 0.5
G6A C22U C61U A70G	≤ 0.5
G6A C11U U13C A43G G52A G67A	≤ 0.5
G6A C33U A43G	≤ 0.5
G6A G10C A20C U28C A36U	0.695

Variant	yeast fitness
G6A G12C C49G	≤ 0.5
G6A C62U	0.921
G6A G25A A69U	0.68
G6A G12A U13C U16A U19G G23A G58A G68A	≤ 0.5
G6A A40U A43C	0.766
G6A A37U C55G C66U	≤ 0.5
G6A G18C A21C C33A	0.605
G6A G12C U16C C31U G52C	0.555
G6A C24U U47C	0.751
G6A C34G C61G	0.538
G6A C33A A42C	0.578
G6A C34G A37G A57G A70C	≤ 0.5
G6A C22G U47A A65G	≤ 0.5
G6A C33G A43U	0.574
G6A G10C C29U	≤ 0.5
G6A C27A C30U G41C A43U C49A G63U	0.54
G6A A45G A70C	0.856
G6A A45C A70U	≤ 0.5
G6A C11A A45U U59G	≤ 0.5
G6A C66A A69C	0.565
G6A C22U A40C	≤ 0.5
G6A C29U U47A G51A A57G	≤ 0.5
G6A C11G C34G A42G C62U	0.609
G6A A40G A42G	0.554

Variant	yeast fitness
G6A C31A A69U	0.506
G6A C22U A42C	0.605
G6A G12A A57U	≤ 0.5
G6A A57C G63A A65C A70C	≤ 0.5
G6A C49U C55U	0.561
G6A C11A G17A U35G U59C	≤ 0.5
G6A C24U A57C G68U A69C	≤ 0.5
G6A C29A C62A	≤ 0.5
G6A C34A G58C A65C A69C	≤ 0.5
G6A C30U C62A	≤ 0.5
G6A G25C	0.866
G6A C49G	0.904
G6A C49A	0.625
G6A C11U	0.801
G6A C11A	0.639
G6A C11A A14C U19C G23A U32A A42C	0.532
G6A C49U A57C A65C A70C	≤ 0.5
G6A A45C C46G	0.617
G6A C60G A70C	0.531
G6A C22U U35C C55A C66U	≤ 0.5
G6A C27A A36G	≤ 0.5
G6A C29G A37U G56C G67C	≤ 0.5
G6A C11G C24U	≤ 0.5
